Source: PubChem BioAssay
A selection: hits, their analogues and other compounds. The true share with any hit is near 3.8%.
Hep lipid drop: modulators of hepatic lipid droplet formation; AML12 mouse hepatocytes, oleate lipid droplets, BODIPY imaging; inhibition, % at 6.5 µM; 240,000 tested, 0.4% active;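 active = lipid droplet intensity inhibited by at least 50%, with more than 500 cells counted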
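Assay system: AML12 hepatocytes (mouse); Probe or stimulus: oleic acid at 100 µM to induce lipid droplet formation; Dosing: compound at 6.5 µM only; Schedule: compound with oleate, overnight; Detection: fluorescence imaging, 20x objective, two fields per well; Measure: % inhibition of lipid droplet signal.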
RGS4 pot: RGS4 potentiation or activation; B-score at 10 µM; HEK293 M3R/inducible RGS4, carbachol calcium flux Fluo4; active compounds read low; 310,000 tested, 0.92% active;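 active = B-score of the integrated calcium signal more than 4 SD below the library mean, with starting fluorescence not abnormally high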;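 note: negative B-score means reduced calcium response which marks RGS4 activation or potentiation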
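Reagent: ECmax carbachol challenge; Test system: M3R-expressing HEK293 line, RGS4 induced by doxycycline; Schedule: overnight RGS4 induction, 30 min dye load 37 °C, 20 min compound RT; Detection: calcium dye Fluo4 fluorescence; Read-out: Agonist-evoked peak-minus-minimum fluorescence over baseline, integrated ratio, B score.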
MrgX1 PAM: human MrgX1 positive allosteric modulation, primary screen. 310,000 tested, 0.63% active. MrgX1-HEK293, Fluo-4 calcium flux, FDSS; active compounds read high. B-score at 10 µM;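 active = plate-corrected calcium response at least 3 library SD above typical, normal starting fluorescence, not activating the receptor alone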;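 note: compound read alongside a low EC10 to EC30 dose of BAM8-22 agonist; peak minus trough fluorescence over baseline measured at the second addition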
Target sequence (Q96LB2 whole entry, looked up): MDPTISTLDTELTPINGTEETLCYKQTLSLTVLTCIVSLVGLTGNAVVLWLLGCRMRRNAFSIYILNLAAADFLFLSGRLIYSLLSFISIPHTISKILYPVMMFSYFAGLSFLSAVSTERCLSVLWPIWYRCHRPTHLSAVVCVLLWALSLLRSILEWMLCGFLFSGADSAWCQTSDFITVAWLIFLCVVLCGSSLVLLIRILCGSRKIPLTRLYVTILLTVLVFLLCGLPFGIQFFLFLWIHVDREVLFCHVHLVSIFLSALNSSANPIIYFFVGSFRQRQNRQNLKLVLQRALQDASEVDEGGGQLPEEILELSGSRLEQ
MrgX1 antag: blocks BAM8-22 activation of human MrgX1 receptor. 310,000 tested, 1.3% active. Q96LB2. MRGX1-HEK293 calcium flux, Fluo-4, BAM8-22 antagonism; active compounds read low. B-score at 10 µM;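 active = calcium-response B-score plate-corrected more than 3 library SD below zero, starting fluorescence within 5 deviations, no agonist response on first addition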;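 note: peak minus trough fluorescence over baseline after final BAM8-22 challenge near maximal dose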
MrgX1 ag: agonists of human MrgX1 receptor; Q96LB2; MrgX1-HEK293 cells, Fluo-4 calcium fluorescence, agonist mode; active compounds read high; B-score at 10 µM; 310,000 tested, 0.44% active; AID 588627;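 active = calcium response B-score plate-corrected fluorescence ratio at least 3 library SD, with starting fluorescence B-score inside 5 SD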
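Assay system: MrgX1-expressing HEK293 cells / Amount: fifteen thousand cells per well / Doses: test compound in the initial addition of three / Timing: cells plated overnight, dye loaded 0.5 h 37 °C, 0.5 h room temperature / Technique: kinetic calcium dye fluorescence, Fluo-4 NW / Control set: positive and negative controls per plate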
RGS4 inh: human RGS4 inhibition; HEK293 M3R/RGS4 inducible, Fluo-4 calcium flux; active compounds read high; triggered by carbachol at its EC20; 310,000 tested, 0.45% active; P49798; B-score at 10 µM;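 active = B-score, a plate-corrected calcium signal, over three deviations above library mean, with baseline fluorescence within five deviations of library mean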;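 note: RGS4 expression induced by doxycycline in cells with stable M3 receptor; B-score is computed from the integrated fluorescence ratio over baseline after carbachol; higher B-score means a larger calcium signal and so more RGS4 inhibition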
Target sequence (P49798 whole entry, looked up): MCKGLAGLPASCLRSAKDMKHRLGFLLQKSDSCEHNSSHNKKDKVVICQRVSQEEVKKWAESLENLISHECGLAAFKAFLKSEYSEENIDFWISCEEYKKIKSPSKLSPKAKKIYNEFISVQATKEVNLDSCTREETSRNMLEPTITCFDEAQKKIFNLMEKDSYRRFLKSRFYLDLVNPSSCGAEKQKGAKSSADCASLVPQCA
MrgX1 allo conf: human MrgX1 positive allosteric modulation, re-confirmation; 1,200 tested, 13% active; shares compounds with MrgX1 PAM; activation (ratio percentage), % at 10 µM; MrgX1-HEK293, Fluo-4 calcium fluorescence, FDSS;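 active = ratio at least 3 SD above the weak peptide control, stable starting fluorescence, no direct agonism earlier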;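 note: compound followed by low BAM8-22 agonist challenge near EC20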
HEK293 Ca flux: MrgX1 antagonist counter-screen hit in parental HEK293 cells; shares compounds with MrgX1 antag; Fluo-4 calcium fluorescence, FDSS; fluorescence ratio F(max-min)/F0 at 10 µM; 4,000 tested, 2% active; AID 624111;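 active = duplicate-averaged calcium fluorescence ratio at least three times the standard deviation of buffer wells, a nonspecific response in parental cells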
HEK293 Ca counter: MrgX1 allosteric activator counter-screen hit in parental HEK293 cells. shares compounds with MrgX1 antag. parental HEK293 calcium flux, Fluo-4 fluorescence ratio; active compounds read high. fluorescence ratio F(max-min)/F0 at 10 µM. 4,000 tested, 0.4% active. AID 624114;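 active = calcium fluorescence ratio, averaged over duplicates, at least 3 SD of the buffer-well ratio, meaning a nonspecific response in receptor-free cells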;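 note: untransfected parental HEK293 lacking MrgX1 used as counterscreen for MrgX1 allosteric activators; fluorescence change taken during the second addition on a kinetic imager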
HEK293 Ca cntr2: counter-screen for MrgX1 activators: effect in parental HEK293 cells. AID 624115. 4,000 tested, 8.7% active. Fluo-4 calcium fluorescence (FDSS); active compounds read high. fluorescence ratio F(max-min)/F0 at 10 µM. shares compounds with MrgX1 antag;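 active = calcium fluorescence ratio at least three times the spread of buffer wells, meaning a non-specific response in parental cells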
* marks the source's active call; other numbers are inactive results; i = inactive; nt = no result shown.

SMILES	Hep lipid drop	RGS4 pot	MrgX1 PAM	MrgX1 antag	MrgX1 ag	RGS4 inh	MrgX1 allo conf	HEK293 Ca flux	HEK293 Ca counter	HEK293 Ca cntr2
OC[C@H]1O[C@@H](n2cnc3c(Nc4ccccc4)ncnc32)[C@H](O)[C@@H]1O	-5	i	7.1*	i	i	i	i	i	i	i
O=C(/C=C/c1c[nH]c2ccccc12)c1cccc2ccccc12	-1	i	i	i	i	i	nt	nt	nt	nt
COc1ccc(CNc2cccc(F)c2)cc1Br	12	i	6.5*	i	i	i	i	i	i	i
O=C(CCCCCNC(=S)Nc1ccccc1)C[N+](=O)[O-]	0	i	i	i	i	i	nt	nt	nt	nt
O=C(O)c1c2c(nc3ccccc13)/C(=C/c1c(F)cccc1F)CCC2	-11	i	8.2*	i	i	i	i	i	i	i
CNS(=O)(=O)c1ccc(CCC(=O)N2CCN(c3ccccc3OC)CC2)cc1	-1	i	11*	i	i	i	i	i	i	i
Cc1cccc(C)c1OCC(=O)Nc1ncn[nH]1	5	i	i	i	i	i	nt	nt	nt	nt
O=C(NCCNC(=O)c1ccc(-c2ccc(Cl)c(Cl)c2)o1)c1cnccn1	16	i	7.2*	i	i	i	i	i	i	i
O=C1c2cccnc2C(=O)N1CNc1ccc(Cl)cc1	10	i	i	i	i	i	nt	nt	nt	nt
Cc1ccc2oc(=O)c3cc(C(=O)NCCCN4CCCCCC4)sc3c2c1	-7	i	i	i	i	i	nt	nt	nt	nt
O=[N+]([O-])c1ccc(N2CCN(c3ccccn3)CC2)c(Cl)c1	0	i	i	i	i	i	nt	nt	nt	nt
C[C@@H](NC(=O)/C(C#N)=C/c1ccc(O)c(O)c1)c1ccccc1	nt	nt	i	i	i	nt	nt	nt	nt	nt
O=C(O)c1cccc(N2C(=O)c3ccc4c5c(ccc(c35)C2=O)C(=O)N(c2cccc(C(=O)O)c2)C4=O)c1	1	i	7*	i	i	i	i	i	i	i
CC1CCc2c(C(=O)Nc3ccccn3)csc2C1 (stereo not drawn)	1	i	8.3*	i	i	i	i	i	i	i
COc1ccc(S(=O)(=O)n2nc(OC(=O)c3ccccc3Br)cc2N)cc1	nt	i	10*	i	i	i	32%*	i	i	i
CCOC(=O)c1ccc2c(c1)nc(-c1ccccn1)n2CC	1	i	7.6*	i	i	i	i	i	i	i
COc1ccccc1N1CCN(C(=O)c2cc3cc(C)ccc3[nH]2)CC1	-6	i	11*	i	i	i	i	i	i	i
O=C(CCC1CCN(Cc2ccccc2O)CC1)NC1CC1	0	i	8.1*	i	i	i	i	i	i	i
Cc1nc2ccccc2c2oc(C(=O)NC3CC3)cc12	nt	i	i	i	i	i	nt	nt	nt	nt
O=C(NCc1ccccn1)c1ccc(COc2ccc(Cl)cc2)o1	6	i	7.3*	i	i	i	i	i	i	i
Cn1ncc(Br)c1C(=O)NC12CC3CC(CC(C3)C1)C2	-10	i	8.6*	i	i	i	i	i	i	i
O=C(NCC1CCCO1)c1ccc2c(c1)S(=O)(=O)c1ccccc1C2=O (stereo not drawn)	nt	i	i	i	i	i	nt	nt	nt	nt
COc1ccc(-n2c(C)cc(/C=C3\SC(=S)N(Cc4ccco4)C3=O)c2C)cc1	46	i	i	i	i	i	nt	nt	nt	nt
CC1(C)O[C@@H]1COc1c2ccoc2cc2oc(=O)ccc12	-9	i	i	i	i	i	nt	nt	nt	nt
COC(=O)Cc1[nH]n(-c2nc3ccccc3s2)c(=O)c1C(C)=Nc1ccc(Cl)cc1	0	i	12*	i	i	i	i	i	i	i
SMILES	Hep lipid drop	RGS4 pot	MrgX1 PAM	MrgX1 antag	MrgX1 ag	RGS4 inh	MrgX1 allo conf	HEK293 Ca flux	HEK293 Ca counter	HEK293 Ca cntr2
COc1ccc(C(=O)C2CCN(CC(=O)Nc3ccc(OC)cc3OC)CC2)cc1	-6	i	7.5*	i	i	i	i	i	i	i
COC(=O)C1=C(N)c2c(F)cccc2C1(C#N)c1ccc(F)cc1 (stereo not drawn)	16	i	8.4*	i	i	i	i	i	i	i
Cc1ccc(C2(C)NC(=O)N(CC(=O)c3ccc(Cl)s3)C2=O)cc1 (stereo not drawn)	6	i	i	i	i	i	nt	nt	nt	nt
Cc1cccc(-c2nc(CS(=O)CC(=O)N3CC(C)CC(C)C3)c(C)o2)c1 (stereo not drawn)	0	i	i	i	i	i	nt	nt	nt	nt
Cc1ccc(NC(=O)c2ccccc2O)cc1	20	i	11*	i	i	i	i	i	i	i
Cc1ccc(-n2c(C)cc(C(=O)CSc3nncs3)c2C)cc1	nt	i	7*	i	i	i	2.1%*	i	i	i
O=C(NCCNC(=O)c1cnccn1)c1cccc(Cl)c1	-3	i	i	i	i	i	nt	nt	nt	nt
COc1ccc(CN2C(=O)c3ccc(C(=O)O)cc3C2=O)cc1	nt	i	i	i	i	i	nt	nt	nt	nt
COc1ccc(C(C)=O)cc1Cn1cnc2c(cnn2C)c1=O	-4	i	11*	i	i	i	i	i	i	i
Cc1ccc(C(=O)NCc2ccc3c(c2)OCO3)o1	14	i	i	i	i	i	nt	nt	nt	nt
CN1CCN(C(=S)C(=O)Nc2ccc(Br)cc2)CC1	18	i	11*	i	i	i	i	i	i	i
CC(=O)c1sc(NS(=O)(=O)c2ccc(C)cc2)nc1-c1ccccc1	46	i	16*	i	i	i	i	i	i	i
